Experimental data from different studies.
Protocols differ between the studies behind these lines.
Target: Calcium/calmodulin-dependent protein kinase type II subunit gamma (CAMK2G, Homo sapiens, UniProt Q13555)

`COc1cc(-c2cn(C3CCc4ccccc4N(CC(F)(F)F)C3=O)nn2)ccc1-n1ccc(C)n1` (stereo not drawn) has a remaining binding of 100% (cell-free assay; competition with immobilised ligand; 1 µM).
`O=C(c1ccc(Nc2nccc(-c3cc4ccccc4s3)n2)cc1)N1CCC(N2CCCC2)CC1` gave a remaining binding of 81% (binding; competition with immobilised ligand; 1 µM).
The remaining binding of `CN(CCCC(F)(F)F)c1nccc(-c2cnn3ncccc23)n1` is reported as 100% (binding; 1 µM).
`O=C(NCCCN1CCOCC1)c1ccc(Nc2ncc(Cl)c(-c3ccc(Cl)s3)n2)cc1` gave a remaining binding of 77% (binding; competition with immobilised ligand; 1 µM).
With `O=C(N1CCS(=O)(=O)CC1)N1C[C@H](c2ccc(OC(F)(F)F)cc2)C[C@H](c2nc(C3CC3)no2)C1` the remaining binding was 100% (cell-free assay; competition with immobilised ligand; 1 µM).
The remaining binding of `CC1CCCN1c1nccc(-c2cnn3ncccc23)n1` (stereo not drawn) is reported as 100% (binding; 1 µM).
The remaining binding of `CCOC(=O)c1cc2cc(-c3cc(C(=O)NCc4ccc(C(=O)O)cc4)nn3C)ccc2[nH]1` is reported as 100% (cell-free assay; competition with immobilised ligand; 0.1 µM).
`Cc1cnn2ncc(-c3ccnc(N(C)C)n3)c2c1` gave a remaining binding of 64% (binding; 1 µM).
`CNC(=O)[C@@H]1CC[C@@H](n2c(-c3ccc4cnccc4c3)nc3ccc(C(=O)NCc4cccc(C(N)=O)c4)cc32)C1` gave a remaining binding of 100% (binding; competition with immobilised ligand; 1 µM).
The remaining binding of `O=C(O)[C@H]1[C@H](Cn2nnc3ccccc3c2=O)CC[C@@H]1C(=O)c1ccc(OCCC2CCOCC2)cc1` is reported as 90% (cell-free assay; competition with immobilised ligand; 1 µM).
The remaining binding of `CCN1CCN(Cc2ccc(C(=O)Nc3ccc(C)c(Oc4ccc5c(c4)CC(=O)N5)c3)cc2C(F)(F)F)CC1` is reported as 97% (binding; competition with immobilised ligand; 1 µM).
With `Cc1cc(-n2nc(Cc3cc(F)cc(C(F)(F)F)c3)nc2C)ccc1C(N)=O` the remaining binding was 100% (cell-free assay; competition with immobilised ligand; 1 µM).
`O=C(c1ccc(Nc2ncc(Cl)c(-c3ccc(Cl)s3)n2)cc1)N1CCC(N2CCCC2)CC1` has a remaining binding of 80% (binding; competition with immobilised ligand; 1 µM).
The remaining binding of `CN(C)c1nccc(-c2cnc3ncccn23)n1` is reported as 100% (binding; 1 µM).
`COc1cnc(Nc2cccc(S(N)(=O)=O)c2)nc1N1CCN(c2ccccc2)C(=O)C1` gave a remaining binding of 100% (binding; competition with immobilised ligand; 1 µM).
`N[C@@H]1CCN(c2nccc(-c3cnn4ncccc34)n2)C1` has a remaining binding of 100% (binding; 1 µM).
`c1cncc(-c2cccc(Nc3nccc(NC4CCCCC4)n3)c2)c1` has a remaining binding of 80% (binding; competition with immobilised ligand; 10 µM).
`O=C(Nc1c[nH]nc1C(=O)NC1CCNCC1)c1cc(F)cc(F)c1` has a remaining binding of 100% (binding; competition with immobilised ligand; 1 µM).
The remaining binding of `COc1ncc2cc3ccccc3nc2c1C#N` is reported as 92% (cell-free assay; competition with immobilised ligand; 5 µM).
The remaining binding of `CN(C)c1ncc(F)c(-c2cnn3ncccc23)n1` is reported as 90% (binding; 1 µM).
`CCCOc1ccc([C@H]2[C@H](C(=O)O)[C@@H](c3ccc4c(c3)OCO4)CN2CC(=O)Nc2c(CC)cccc2CC)cc1` has a remaining binding of 95% (cell-free assay; competition with immobilised ligand; 1 µM).
